Laboratory results reported in ChEMBL document CHEMBL4024800, “α-Amino-β-carboxymuconate-ε-semialdehyde Decarboxylase (ACMSD) Inhibitors as Novel Modulators of De Novo Nicotinamide Adenine Dinucleotide (NAD+) Biosynthesis” (J Med Chem, 2018).
Active and inactive are the calls of the source. The rule behind the calls is not given here.

Legend:
[1] = Apparent passive permeability from apical to basolateral side in MDCK2-MDR1 cells at 3 uM after 90 mins by LC-MS/MS analysis; format: ADME, cell-based, Canis lupus familiaris; settings: dog, MDCK-MDR1
Method in brief: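 MDCKII-MDR1 monolayers, HBSS transport medium pH 7.4; compound 3 μM for 90 min, run with and without a P-gp inhibitor, n = 3. Quantified by LC-MS/MS as analyte/internal-standard peak-area ratio; monolayer integrity checked with Lucifer yellow. Papp given in nm/sec, A>B.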

Cytochrome P450 2C19 = Cytochrome P450 2C19 (Homo sapiens, UniProt P33261); assay: Inhibition of recombinant human CYP2C19 expressed in baculosomes expression system using fluorogenic-BOMCC as substrate by fluorescent homogeneous assay; format: ADME
Cytochrome P450 2C19, sequence (P33261 whole entry): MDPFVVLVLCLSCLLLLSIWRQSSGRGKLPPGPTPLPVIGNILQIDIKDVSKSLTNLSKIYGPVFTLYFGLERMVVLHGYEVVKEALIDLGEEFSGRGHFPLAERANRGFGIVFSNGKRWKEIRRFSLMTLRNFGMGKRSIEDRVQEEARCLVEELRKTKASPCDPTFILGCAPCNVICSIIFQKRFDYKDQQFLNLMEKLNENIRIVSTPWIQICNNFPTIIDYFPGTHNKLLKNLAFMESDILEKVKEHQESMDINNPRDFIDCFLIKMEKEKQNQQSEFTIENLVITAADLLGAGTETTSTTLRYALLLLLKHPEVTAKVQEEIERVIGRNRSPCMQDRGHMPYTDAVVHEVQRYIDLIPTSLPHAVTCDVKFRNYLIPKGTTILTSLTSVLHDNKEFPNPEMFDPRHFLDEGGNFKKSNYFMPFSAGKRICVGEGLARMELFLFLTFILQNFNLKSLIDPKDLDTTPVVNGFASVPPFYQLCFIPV
Method in brief: (§1)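 Recombinant CYP baculosomes with fluorogenic substrates, at concentrations below their Km; homogeneous fluorescence read-out, run in triplicate. IC50 classes: <1 μM potent, 1–10 μM moderate, >10 μM weak or none.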

Mus musculus [2] = assay: In vivo inhibition of ACMSD in CD1 mouse kidney at 5 mg/kg, po after 0.5 to 2 hrs; format: functional, organism-based
Method in brief: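 CD1 mice dosed orally at 5 mg/kg in 0.5% (w/v) HPMC in water with 5% (v/v) DMSO; kidneys collected at various times, snap-frozen and ground. Tissue powder homogenised in 50 mM Tris pH 7.5, 0.15 M NaCl with protease inhibitors, spun 38 000g 20 min at 4 °C. Supernatant assayed spectrophotometrically with 30 μM 3-hydroxyanthranilic acid; activity normalised to BCA protein. One-way ANOVA with Dunnett's test.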

[3] = Cytotoxicity against mouse AML-12 cells assessed as reduction in cell viability after 4 hrs by celltiter-glo assay; format: cell-based; settings: aml-12, 4 h
Method in brief: (§2)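 HepG2 or AML12 cells, 5 × 10^3 per well, exposed to compound for 4 h at 37 °C. Viability read as ATP by CellTiter-Glo luminescence; tamoxifen control.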

[4] = Drug uptake in mouse central nervous system at 5 mg/kg, po in presence of P-gp inhibitor Elacridar; format: ADME, organism-based; settings: in vivo
[5] = Tmax in CD1 mouse at 5 mg/kg, po measured up to 8 hrs post dose; format: ADME, organism-based; settings: in vivo
Method in brief: (§3)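 Mice dosed orally at 5 mg/kg in 0.5% (w/v) HPMC in water with 5% (v/v) DMSO; blood, liver and kidney concentrations followed to 8 h. AUC0–8h given in h·ng/mL; parameters reported as means.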

HepG2 = assay: Cytotoxicity against human HepG2 cells assessed as reduction in cell viability after 4 hrs by celltiter-glo assay; format: cell-based; settings: hepg2, 4 h; method in brief: as §2
[6] = Ratio of AUClast in mouse kidney to blood at 5 mg/kg, po measured up to 8 hrs post dose
Cytochrome P450 2D6 = Cytochrome P450 2D6 (Homo sapiens, UniProt P10635); assay: Inhibition of recombinant human CYP2D6 expressed in baculosomes expression system using fluorogenic-BOMCC as substrate by fluorescent homogeneous assay; format: ADME; method in brief: as §1
Cytochrome P450 2D6, sequence (P10635 whole entry): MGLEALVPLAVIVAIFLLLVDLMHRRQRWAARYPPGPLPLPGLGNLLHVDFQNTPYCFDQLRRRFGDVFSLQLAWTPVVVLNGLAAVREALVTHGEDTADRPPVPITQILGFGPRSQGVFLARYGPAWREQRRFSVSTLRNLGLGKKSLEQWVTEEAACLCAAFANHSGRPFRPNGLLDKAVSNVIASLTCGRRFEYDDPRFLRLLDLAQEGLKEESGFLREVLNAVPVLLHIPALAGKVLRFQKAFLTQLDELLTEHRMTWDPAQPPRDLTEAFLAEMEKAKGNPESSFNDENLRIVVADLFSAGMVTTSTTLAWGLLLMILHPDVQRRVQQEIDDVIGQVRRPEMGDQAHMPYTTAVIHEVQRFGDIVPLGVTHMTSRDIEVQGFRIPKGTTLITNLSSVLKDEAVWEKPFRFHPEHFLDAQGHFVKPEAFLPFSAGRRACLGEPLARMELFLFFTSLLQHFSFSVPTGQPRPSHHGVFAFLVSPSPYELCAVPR

Homo sapiens [7] = species: Homo sapiens; assay: Activity at PPAR (unknown origin)
Method in brief: (§4)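 Eight-point serial dilutions tested in an in-house AlphaScreen-based nuclear receptor panel; activity derived from nonlinear regression curves.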

Homo sapiens [8] = species: Homo sapiens; assay: Activity at RXR (unknown origin); method in brief: as §4
[9] = Volume of distribution at steady state in CD1 mouse at 0.5 mg/kg, iv measured up to 24 hrs post dose; format: ADME, organism-based; settings: in vivo, read-out: Vdss
Method in brief: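 Mice given 0.5 mg/kg IV in saline containing 5% (v/v) DMSO and 20% (v/v) PEG400; blood pharmacokinetic parameters reported as means.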

Mus musculus [10] = assay: In vivo inhibition of ACMSD in C57BL/6 mouse assessed as increase in NAD+ levels in liver at 15 and 30 mg/kg/day for 10 days dosed as diet supplement by ion-pair C18- HPLC chromatography; format: functional, organism-based
Method in brief: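 Male mice given the compound in the diet for 10 days; vehicle 5% DMSO, 20% PEG. After a 3 h fast, livers snap-frozen and ground; NAD+ extracted by sonication in HClO4, quantified by ion-pair C18 HPLC and normalised to BCA protein. One-way ANOVA with Dunnett's test.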

[11] = Oral bioavailability in CD1 mouse at 5 mg/kg measured up to 8 hrs after dose; format: ADME, organism-based; settings: in vivo; method in brief: as §3
[12] = AUClast in mouse blood at 5 mg/kg, po measured up to 8 hrs post dose; format: ADME, organism-based; design: time < 8 hr, dose 5 mg/kg, route oral; method in brief: as §3
Homo sapiens [13] = species: Homo sapiens; assay: Activity at LXR (unknown origin); method in brief: as §4
[14] = target: 2-amino-3-carboxymuconate-6-semialdehyde decarboxylase (Homo sapiens, UniProt Q8TDX5); assay: Inhibition of ACMSD in human primary hepatocytes assessed as increase in intracellular NAD+ levels at 5 uM after 48 hrs by NAD/NADH-Glo assay; format: cell-based
2-amino-3-carboxymuconate-6-semialdehyde decarboxylase, sequence (Q8TDX5 whole entry, looked up): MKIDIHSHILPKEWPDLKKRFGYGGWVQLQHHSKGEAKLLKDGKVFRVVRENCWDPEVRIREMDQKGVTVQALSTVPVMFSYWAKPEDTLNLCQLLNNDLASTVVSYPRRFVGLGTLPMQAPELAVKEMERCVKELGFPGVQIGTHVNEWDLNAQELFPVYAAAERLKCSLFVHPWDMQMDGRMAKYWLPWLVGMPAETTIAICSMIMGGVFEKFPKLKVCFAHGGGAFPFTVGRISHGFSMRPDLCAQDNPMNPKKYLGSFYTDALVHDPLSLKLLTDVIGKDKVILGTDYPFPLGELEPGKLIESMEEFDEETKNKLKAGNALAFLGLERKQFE

Cytochrome P450 3A1 = target: T1, Cytochrome P450 3A1 (Rattus norvegicus, UniProt P04800); assay: Inhibition of recombinant rat CYP3A1 expressed in baculosomes expression system using fluorogenic-BOMCC as substrate by fluorescent homogeneous assay; format: ADME; method in brief: as §1
T1 sequence (P04800 whole entry): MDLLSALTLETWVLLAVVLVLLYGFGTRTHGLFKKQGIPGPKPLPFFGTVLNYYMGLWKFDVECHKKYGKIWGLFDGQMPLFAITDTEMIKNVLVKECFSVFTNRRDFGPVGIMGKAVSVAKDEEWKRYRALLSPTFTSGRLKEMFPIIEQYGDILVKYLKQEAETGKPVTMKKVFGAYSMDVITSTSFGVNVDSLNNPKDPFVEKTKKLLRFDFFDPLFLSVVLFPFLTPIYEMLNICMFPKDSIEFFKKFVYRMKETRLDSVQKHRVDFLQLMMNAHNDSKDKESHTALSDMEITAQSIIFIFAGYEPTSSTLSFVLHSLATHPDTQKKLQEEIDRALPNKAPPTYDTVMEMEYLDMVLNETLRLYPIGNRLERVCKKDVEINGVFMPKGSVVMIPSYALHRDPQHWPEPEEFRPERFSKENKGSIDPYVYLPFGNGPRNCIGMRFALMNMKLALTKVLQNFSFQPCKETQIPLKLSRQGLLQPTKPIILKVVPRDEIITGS

[15] = target: T2, Bile acid receptor (Homo sapiens) (UniProt Q96RI1); assay: Activity at FXR (unknown origin); method in brief: as §4
T2 sequence (whole entry): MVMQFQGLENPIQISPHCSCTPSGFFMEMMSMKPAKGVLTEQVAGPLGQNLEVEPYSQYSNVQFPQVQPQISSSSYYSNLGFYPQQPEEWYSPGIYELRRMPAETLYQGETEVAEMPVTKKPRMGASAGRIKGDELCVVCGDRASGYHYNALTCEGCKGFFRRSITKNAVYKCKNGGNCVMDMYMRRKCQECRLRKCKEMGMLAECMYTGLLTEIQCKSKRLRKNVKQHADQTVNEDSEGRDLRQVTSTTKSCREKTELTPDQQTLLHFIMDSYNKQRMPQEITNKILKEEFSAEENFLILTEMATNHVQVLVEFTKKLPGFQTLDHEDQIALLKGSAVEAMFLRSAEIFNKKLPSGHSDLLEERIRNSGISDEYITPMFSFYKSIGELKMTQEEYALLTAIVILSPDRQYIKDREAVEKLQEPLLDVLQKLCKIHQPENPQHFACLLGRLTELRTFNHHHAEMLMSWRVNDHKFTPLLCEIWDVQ

Papp A→B at 1.5 h, 3 µM [1]: 0.456 ×10⁻⁶ cm/s | IC50 (Cytochrome P450 2C19): > 10 µM | Drug uptake [4]: Not Active | Tmax [5]: 2 h | Kp at 8 h [6]: 2.9 | IC50 (Cytochrome P450 2D6): > 10 µM | Activity (Homo sapiens [7]): inactive | Activity (Homo sapiens [8]): inactive | Vd [9]: 0.273 L/kg | bioavailability [11]: 12% | AUC(0-t) at 8 h [12]: 12700 ng·h/mL | Activity (Homo sapiens [13]): inactive | inhibition [14]: Active | IC50 (Cytochrome P450 3A1): > 10 µM | Activity [15]: inactive
SMILES: N#Cc1c(-c2cccs2)nc(SCc2cccc(CC(=O)O)c2)[nH]c1=O
inhibition (Mus musculus [2]): Active | Activity [3]: Non-Toxic | Activity (HepG2): Non-Toxic | inhibition (Mus musculus [10]): Active
